Assay outcomes: PubChem, Sanford-Burnham Center for Chemical Genomics
Shown are actives, neighbours in structure and some others; about 3.3% of the full set was active somewhere.
SENP1 inh – inhibitors of human SENP1 SUMO protease catalytic domain. AID 624204. Q9P0U3. inhibition, % at 10 µM. actives 0.21% (n = 360,000). recombinant SENP1 catalytic domain, CyPet-SUMO1-YPet FRET cleavage;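 active = inhibition at least 30% at 10 µM, raw YFP signal under a set limit, fluorescence ratio 0.5 to 1.5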;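 also: 0% = enzyme with DMSO and 100% = no enzyme wells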
Target sequence (Q9P0U3 419-644 limits assumed): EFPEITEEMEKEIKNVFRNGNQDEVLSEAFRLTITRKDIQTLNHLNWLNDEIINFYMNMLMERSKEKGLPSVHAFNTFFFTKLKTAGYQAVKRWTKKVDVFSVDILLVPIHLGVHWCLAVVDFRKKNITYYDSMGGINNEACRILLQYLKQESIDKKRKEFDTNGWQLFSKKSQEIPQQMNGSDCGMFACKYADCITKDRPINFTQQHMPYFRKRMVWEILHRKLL
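Compound: 10 µM single point, 0.5% DMSO; Test system: hSENP1 catalytic domain, recombinant; Timing: 50 min reaction at room temperature; Technique: FRET, CFP and YFP emission; Control set: no-enzyme wells low, DMSO-plus-enzyme wells high control.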
CendR NRP1 mod – alters CendR peptide binding to human NRP-1; inhibition, % at 25 µM; actives 0.85% (n = 360,000); AID 602438; O14786; FAM-RPARPAR peptide binding to NRP-1, fluorescence polarization;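 active = inhibition or corrected inhibition above about 18%, plus a signal ratio from 0.5 to 1.5, limit read from the data, passing the limit was not always enough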
SENP6 block – SENP6 protease inhibition. Q9GZR1. Recombinant SENP6 catalytic domain, aminoluciferin luminescence. inhibition, % at 10 µM. actives 1.8% (n = 330,000);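 active = inhibition above about 50% at the single tested dose, limit read from the data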;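 also: plate controls were DMSO wells with enzyme for no effect and DMSO wells lacking enzyme for full effect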
SENP7 block – inhibitors of human SENP7 protease | Q9BQF6 | recombinant SENP7, Z-RLRGG-aminoluciferin luminescence, 40 min | inhibition, % at 5 µM | actives 1.5% (n = 330,000) | AID 434973;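 active = inhibition above about 50% at the single test dose, limit read from the data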;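 also: plate controls were DMSO with enzyme for no effect and no enzyme buffer wells for full effect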
Target sequence (Q9BQF6 706-1050 limits assumed): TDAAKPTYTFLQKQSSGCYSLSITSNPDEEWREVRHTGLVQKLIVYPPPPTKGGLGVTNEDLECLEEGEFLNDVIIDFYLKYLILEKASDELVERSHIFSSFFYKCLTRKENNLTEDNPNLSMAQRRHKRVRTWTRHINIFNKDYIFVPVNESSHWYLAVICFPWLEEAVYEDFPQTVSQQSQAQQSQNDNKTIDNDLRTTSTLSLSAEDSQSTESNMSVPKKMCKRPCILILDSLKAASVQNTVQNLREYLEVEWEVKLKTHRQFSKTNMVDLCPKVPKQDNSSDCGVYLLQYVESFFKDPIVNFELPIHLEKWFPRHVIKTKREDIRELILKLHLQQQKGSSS
SENP8 block-1 – blocks human SENP8 cleavage of Nedd8 substrate. actives 0.64% (n = 360,000). Q96LD8. recombinant SENP8, Nedd8 substrate fluorescence. AID 602440. inhibition, % at 20 µM; in the data active = inhibition mostly above about 40%, no sharp cut-off; inactive = mostly below about 27%
SENP8 block-2 – inhibitors of human SENP8 protease; inhibition, % at 10 µM; actives 1.2% (n = 330,000); AID 2540; purified SENP8, Z-RLRGG-aminoluciferin cleavage, luminescence; Q96LD8; in the data active = inhibition above about 50%
* = called active by the depositor; i = inactive; / = no result shown.

SMILES	SENP1 inh	CendR NRP1 mod	SENP6 block	SENP7 block	SENP8 block-1	SENP8 block-2
Oc1c(Br)cc(Br)cc1/C=N/c1nccs1	-20	-67	-12	1	-50	2
CCc1ccc(/C=C2\SC(=S)N(CCCC(=O)N(CCO)c3ccccc3)C2=O)cc1	5	28*	/	/	25	/
CN(C(=O)CSc1nnnn1-c1ccc(O)cc1)C1CCCCC1	3	10	4	-7	14	5
COc1ccccc1Nc1nc2nonc2nc1N1CCC(C)CC1	-8	-5	-6	0	15	-3
O=C(COC(=O)[C@@H]1CCCN1C(=O)c1cccs1)Nc1ccc(Br)cc1	0	-17	-11	4	10	-1
CCC1(c2ccc(OC)cc2)NC(=O)N(CC(=O)NC2CCCCC2C)C1=O (stereo unspecified)	1	23*	4	-7	3	-1
O=C(N/N=C\c1cc(Br)c(Br)o1)c1cncc(Br)c1	0	1	-10	-3	-31	-6
O=C(C(=O)N1CCC(c2ccccc2)CC1)c1ccc(F)c(F)c1	2	15	/	/	12	/
CCO[C@H]1OC(C(=O)NC2CC2)=C[C@@H](c2ccccc2)[C@@H]1CCCO	3	26*	-1	-3	1	0
CC1(C(=O)NCCc2ccccc2)Cc2c(-c3ccccc3)ccnc2O1 (stereo unspecified)	0	-3	/	/	19	/
O=C(O)c1ccc(-c2nc3ccccc3[nH]2)cc1	0	-1	75*	73*	-448	62*
Cc1nc2ccc(NS(=O)(=O)c3ccc(F)c(F)c3F)cc2s1	26	-20	-26	-3	-8	3
O=C(Nc1nc2ccc([N+](=O)[O-])cc2s1)c1ccco1	/	/	83*	40	/	75*
C[C@H](NC(=O)CCC1CCC(=O)N1)c1ccccc1 (stereo partly specified)	2	19*	-15	3	20	-8
Cn1nc2sc3ccccc3n2c(=O)c1=O	-2	1	6	3	-24	0
O=C(Nc1ccccc1)Nc1cccc(Cl)c1Cl	0	5	74*	55*	17	30
O=Cc1cc(N=Nc2cccc(C(=O)O)c2)ccc1O	11	-40	95*	98*	23	97*
COc1cc2c(c(OC)c1OC)-c1c(cc(OC)c(OC)c1OC)C[C@](C)(O)[C@@H](C)C2	3	39*	1	-4	8	3
Cc1ccsc1/C=N/NC(=O)C(=O)NCC(C)C	2	32*	-13	9	-2	-12
Nc1[nH]c(C(=O)c2ccccc2)c(-c2ccc(Br)cc2)c1C(=O)c1ccc(Br)cc1	-69	-16	/	/	-8	/
CCOc1nc(-c2ccccc2)c2cc(C)ccc2n1	1	20*	14	0	-325	1
COc1ccc(C2=CN(Cc3ccccc3)C(c3ccccc3)CC2=O)cc1 (stereo unspecified)	-4	21*	6	6	-108	6
Cc1cc(=O)[nH]c(NNC(=O)c2ccc(Cl)cc2)n1	-1	-4	/	/	22	/
COC(=O)C[C@H]1c2cc(C(F)(F)F)ccc2S(=O)(=O)N1Cc1ccccc1	0	25*	11	-3	3	-5
COc1ccc2c3c(ccc2c1)C(=O)/C(=C/O)CC3	-31	-37	/	/	-198	/
SMILES	SENP1 inh	CendR NRP1 mod	SENP6 block	SENP7 block	SENP8 block-1	SENP8 block-2
CCOc1ccc2[nH]c(=O)c(C(c3nnnn3CC3CCCO3)N3CCc4ccccc4C3)cc2c1 (stereo unspecified)	10	2	16	15	-197	3
Cc1ccc(C(=O)NCC(=O)N(C)Cc2ccc(Cl)cc2Cl)s1	1	-2	-7	6	4	0
CN1CCN(C2CN(C3CCCCC3)S(=O)(=O)C2)CC1 (stereo unspecified)	1	12	/	/	9	/
COc1ccc(N2C(=O)c3ccccc3NC(=O)C2C(=O)NCc2ccco2)cc1 (stereo unspecified)	-19	-3	/	/	-54	/
O=C1Nc2ccccc2S/C1=C/c1cccs1	-6	-11	-14	-9	-2	-24
COc1ccccc1C(=O)Nc1ccc2ccccc2c1	-1	-12	50	36	4	36
CCCCC(=O)N/N=C/c1sccc1C	2	-15	-10	4	5	-2
COc1cc(NC(=O)c2cccc3c(-c4cnn(C)c4)coc23)cc(OC)c1OC	-1	-7	/	/	12	/
O=C(Cc1ccccc1Cl)NC1(O)C(=O)c2ccccc2C1=O	2	5	38	4	67*	12
Cc1cc(C(=O)COC(=O)CNC(=O)c2ccc(Cl)c(Cl)c2)c(C)n1Cc1ccco1	-7	-2	-11	-2	10	-10
Oc1csc(Cc2nc(-c3ccc4ccccc4c3)cs2)n1	23	-11	8	66*	-44	37
CC(=O)Nc1cccc(NC(=O)CSc2nnc(NC(=O)c3ccco3)s2)c1	-1	3	-5	-6	-29	-10
O=C1CCCc2c1cc(C(=O)NC1CCSC1=O)c(=O)n2-c1ccccc1 (stereo unspecified)	10	30*	-9	6	-86	3
Cc1cc(C)nc(SCc2csc(N)n2)n1	-4	-2	16	2	6	-2
N#C/C(=C\c1ccccc1[N+](=O)[O-])c1nc(C2CC2)cs1	1	-5	-7	-5	14	-7
O=C1OC(N2C(=O)CC[C@H]2C(=O)NCC2CCCO2)c2ccccc21 (stereo partly specified)	4	22*	-6	12	15	-8
O=C1C(NS(=O)(=O)c2cccs2)=C(N2CCN(c3cccc(C(F)(F)F)c3)CC2)C(=O)c2ccccc21	9	0	6	24	56*	6
COc1ccc(NCc2nnc(SCC(=O)NCc3ccccc3)n2-c2ccccc2OC)cc1	-2	29*	-22	-7	12	-6
CCC(NCc1cccnc1)c1ccc(OC)c(OC)c1 (stereo unspecified)	0	1	/	/	18	/
COc1ccc(NC2CCCN(C(=O)CSc3ccncc3)C2)cc1 (stereo unspecified)	2	23*	1	11	1	-3
O=C(NNC(=S)NC(=O)c1ccccc1)c1ccc([N+](=O)[O-])cc1	13	-12	16	0	26	9
Nc1ccc(C(=O)O)cc1	1	-7	-4	1	5	2
CCNC(=S)NNC(=O)c1cc(-c2cccc(OCC)c2)nc2ccccc12	3	-5	-7	-5	-64	-2
Oc1c(N=Nc2ccccn2)ccc2ccccc12	14	-14	94*	43	21	96*
Cn1nc([N+](=O)[O-])c(C(C#N)c2nc3ccccc3n2C)c(Cl)c1=O (stereo unspecified)	-22	28*	-20	-9	-166	-6
